Experimental data of several laboratories.
pEC50: −log10 of the molar value.
Organism: Plasmodium falciparum
Observed: parasite growth

CCn1cc(C(N)=O)c(=O)c2cc(F)c(N3CCC(C)CC3)cc21 has a pEC50 of 6.41 (3D7; 72 h, blood stage).
For COc1ccc(NC(=O)N2CCCCN3[C@H](CN(C)C)[C@H](c4ccc(C#Cc5ccccc5)cc4)[C@@H]3C2)cc1, the pEC50 was 7.89 (DD2; blood stage).
With CNS(=O)(=O)c1ccccc1Nc1nc(Nc2cc(OC)c(OC)cc2C)ncc1Br the pEC50 was 6.82 (3D7; 72 h, blood stage).
With CCn1cc(C(=O)N2CCOCC2)c(=O)c2cc(F)c(N3CCC(C)CC3)cc21 the pEC50 was < 5.00 (3D7; 72 h, blood stage).
CC/N=C(\c1ccc(OC)c(OC)c1)N1CCCc2cc(C3=NNC(=O)SC3C)ccc21 (centres unmarked) gave a pEC50 of 5.75 (3D7; 72 h, blood stage).
With COc1ccc(Nc2ccnc3cc(-c4ccc(S(=O)(=O)N5CCN(C)CC5)cc4)ccc23)cc1 the pEC50 was 7.74 (D6; drug-resistant strain, blood stage).
For COc1ccc(CNc2nc(-c3ccc(C(=O)O)nc3)nc3sc4c(c23)CCCC4)cc1Cl, the pEC50 was 5.80 (3D7; 72 h, blood stage).
C[C@H]1[C@@H](O)O[C@@H]2O[C@@]3(C)CC[C@H]4[C@H](C)CC[C@@H]1[C@@]24OO3 has a pEC50 of 7.86 (NF54; 24 h, gametocyte).
CCn1cc(-c2nc(C)no2)c(=O)c2cc(F)c(N3CCCC3)cc21 gave a pEC50 of 6.30 (3D7; 72 h, blood stage).
COc1cc(C(=O)N(C)C)ccc1-c1cc2nccc(-c3ccc4ccncc4c3)c2o1 has a pEC50 of 6.00 (3D7; 72 h, blood stage).
For COc1ccc(Nc2ccnc3cc(Nc4ccnc(N5CCN(C)CC5)n4)ccc23)cc1Cl, the pEC50 was 7.11 (D6; drug-resistant strain, blood stage).
CCn1cc(-c2nc(C)no2)c(=O)c2cc(F)c(N3CCC(c4ccccc4)CC3)cc21 gave a pEC50 of 7.52 (3D7; 72 h, blood stage).
CN1CCN(S(=O)(=O)c2ccc(-c3ccc4c(Nc5cnc(C#N)cn5)ccnc4c3)cc2)CC1 has a pEC50 of 6.92 (D6; drug-resistant strain, blood stage).
For O=C(Nc1ccc(CNc2ncnc3ccccc23)cc1)c1ccc(Cl)c(F)c1, the pEC50 was 5.82 (3D7; 72 h, blood stage).
The pEC50 of CC(C)(C)OC(=O)Nc1ccc2c(Nc3ccc(OCc4cccc(F)c4)c(Cl)c3)ccnc2c1 is reported as 7.30 (D6; drug-resistant strain, blood stage).
The pEC50 of CCCNCC(O)COc1ccccc1C(=O)CCc1ccccc1 (centres unmarked) is reported as 5.57 (SYBR Green; 3D7; blood stage).
CCn1cc(-c2nc(C)no2)c(=O)c2cc(F)c(N3CCCC(C)C3)cc21 (centres unmarked) gave a pEC50 of 6.94 (3D7; 72 h, blood stage).
With CN1CCN(S(=O)(=O)c2ccc(-c3ccc4c(Nc5cccc(Cl)c5)ccnc4c3)cc2)CC1 the pEC50 was 6.70 (D6; drug-resistant strain, blood stage).
For CCn1cc(-c2nc(C)no2)c(=O)c2cc(F)c(N3CCC(Cc4ccccc4)CC3)cc21, the pEC50 was 7.49 (3D7; blood stage).
CN1CCN(S(=O)(=O)c2cccc(-c3ccc4c(Nc5ccc(OCc6cccc(F)c6)c(Cl)c5)ccnc4c3)c2)CC1 has a pEC50 of 8.00 (D6; drug-resistant strain, blood stage).
